Assay results taken from ChEMBL document CHEMBL1641600, “Novel bifunctional alkylating agents, 5,10-dihydropyrrolo[1,2-b]isoquinoline derivatives, synthesis and biological activity” (Bioorg Med Chem, 2011).
Active and inactive are the calls of the source. The rule behind the calls is not given here.

Columns and labels:
[1] = Cytotoxicity against human OECM1 cells after 72 hrs by Alamar blue assay; assay type: functional, cell-based; settings: OECM1, 72 h
How it was run: (§1)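 H1299, PC3, OECM1 and U87 cells exposed 72 h to six or seven drug concentrations. Alamar blue added for 6 h at 37 °C; absorbance read at 570 and 600 nm. IC50 obtained from dose-effect data by the median-effect principle.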

[2] = Cytotoxicity against human U87 cells after 72 hrs by Alamar blue assay; assay type: functional, cell-based, U-87MG ATCC; settings: U-87 MG; how it was run: as §1
[3] = Cytotoxicity against human H1299 cells after 72 hrs by Alamar blue assay; assay type: functional, cell-based; settings: NCI-H1299, 72 h; how it was run: as §1
[4] = system: PC-3; assay: Cytotoxicity against human PC3 cells after 72 hrs by Alamar blue assay; assay type: functional, cell-based; settings: PC-3, 72 h; how it was run: as §1
[5] = system: MX1; assay: Cytotoxicity against human MX1 cells after 72 hrs by SRB assay; assay type: functional, cell-based; settings: MX1, 72 h
How it was run: (§2)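 MX-1 breast and HCT-116 colon carcinoma cells exposed 72 h to six or seven drug concentrations. Growth measured by SRB assay with microplate absorbance. IC50 obtained from dose-effect data by the median-effect principle.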

[6] = system: HCT-116; assay: Cytotoxicity against human HCT116 cells after 72 hrs by SRB assay; assay type: functional, cell-based; settings: HCT-116, 72 h; how it was run: as §2
[7] = system: CCRF-CEM; assay: Cytotoxicity against vinblastine-resistant human CCRF-CEM cells after 72 hrs by XTT assay; assay type: functional, cell-based
How it was run: (§3)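 Leukemic CCRF-CEM and its Taxol- and vinblastine-resistant sublines exposed 72 h to six or seven drug concentrations. XTT with phenazine methosulfate added for 6 h at 37 °C; absorbance read at 450 and 630 nm. IC50 obtained from dose-effect data by the median-effect principle.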

[8] = system: CCRF-CEM; assay: Cytotoxicity against Taxol-resistant human CCRF-CEM cells after 72 hrs by XTT assay; assay type: functional, cell-based; how it was run: as §3
[9] = system: CCRF-CEM; assay: Cytotoxicity against human CCRF-CEM cells after 72 hrs by XTT assay; assay type: functional, cell-based; how it was run: as §3
[10] = system: MX1; assay: Antitumor activity against human MX1 cells implanted in mouse assessed as complete suppression in tumor size at 30 mg/kg, iv Q2D for 2 times measured on day 8 and 10; assay type: functional, organism-based; design: dose 30 mg/kg
How it was run: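 Athymic nu/nu nude mice (outbred Swiss background, male, ≥8 weeks, about 22 g) bearing human tumor xenografts; MX-1 dosed iv Q2D×2 (day 8 and 10), SK-OV-3 dosed iv QD×4 from day 22. Tail-vein injection in DMSO/Tween 80/saline vehicle at the maximal tolerable dose. Tumor volume measured by caliper (length×width×height or width); body weight followed; n = 4.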

[11] = system: Nucleic Acid; assay: Induction of Escherichia coli pEGFP-N1 DNA cross-linking at 1 to 20 uM after 2 hrs by alkaline agarose gel shift assay; assay type: nucleic-acid assay
How it was run: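 pEGFP-N1 plasmid DNA (1.5 µg) incubated with compound (1–20 µM) in binding buffer (3 mM NaCl/1 mM sodium phosphate pH 7.4, 1 mM EDTA) for 2 h at 37 °C. Plasmid then linearized with BamHI, ethanol-precipitated, and resolved on alkaline agarose gel into single-stranded and cross-linked bands. Melphalan (1, 5, 10 µM) as positive control.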

[12] = system: CCRF-CEM; assay: Ratio of IC50 for Taxol-resistant human CCRF-CEM cells to IC50 for human CCRF-CEM cells
[13] = system: NCI-H1299; assay: Cell cycle arrest in human H1299 cells assessed as accumulation at S phase at 5 uM after 24 hrs by propidium iodide staining-based flow cytometry; settings: NCI-H1299, 24 h
[14] = system: NCI-H1299; assay: Cell cycle arrest in human H1299 cells assessed as accumulation at G1 phase at 5 uM after 24 hrs by propidium iodide staining-based flow cytometry; settings: NCI-H1299, 24 h
[15] = system: NCI-H1299; assay: Cell cycle arrest in human H1299 cells assessed as accumulation at S phase at 2.5 uM after 24 hrs by propidium iodide staining-based flow cytometry; settings: NCI-H1299, 24 h
[16] = system: NCI-H1299; assay: Cell cycle arrest in human H1299 cells assessed as accumulation at S phase at 1.25 uM after 24 hrs by propidium iodide staining-based flow cytometry; settings: NCI-H1299, 24 h
[17] = system: NCI-H1299; assay: Cell cycle arrest in human H1299 cells assessed as accumulation at G1 phase at 2.5 uM after 24 hrs by propidium iodide staining-based flow cytometry; settings: NCI-H1299, 24 h
[18] = system: NCI-H1299; assay: Cell cycle arrest in human H1299 cells assessed as accumulation at G2/M phase at 5 uM after 24 hrs by propidium iodide staining-based flow cytometry; settings: NCI-H1299, 24 h
[19] = system: NCI-H1299; assay: Cell cycle arrest in human H1299 cells assessed as accumulation at G1 phase at 1.25 uM after 24 hrs by propidium iodide staining-based flow cytometry; settings: NCI-H1299, 24 h
[20] = system: NCI-H1299; assay: Cell cycle arrest in human H1299 cells assessed as accumulation at subG1 phase at 5 uM after 24 hrs by propidium iodide staining-based flow cytometry; settings: NCI-H1299, 24 h
[21] = system: NCI-H1299; assay: Cell cycle arrest in human H1299 cells assessed as accumulation at G2/M phase at 2.5 uM after 24 hrs by propidium iodide staining-based flow cytometry; settings: NCI-H1299, 24 h
[22] = system: NCI-H1299; assay: Cell cycle arrest in human H1299 cells assessed as accumulation at G2/M phase at 1.25 uM after 24 hrs by propidium iodide staining-based flow cytometry; settings: NCI-H1299, 24 h
[23] = system: NCI-H1299; assay: Cell cycle arrest in human H1299 cells assessed as accumulation at subG1 phase at 2.5 uM after 24 hrs by propidium iodide staining-based flow cytometry; settings: NCI-H1299, 24 h
[24] = system: NCI-H1299; assay: Cell cycle arrest in human H1299 cells assessed as accumulation at subG1 phase at 1.25 uM after 24 hrs by propidium iodide staining-based flow cytometry; settings: NCI-H1299, 24 h
[25] = system: SK-OV-3; assay: Antitumor activity against human SKOV3 cells implanted in mouse assessed as significant suppression in tumor size at 20 mg/kg, iv QD for 4 times measured on day 22

Compound `Cc1c(CO)c(CO)c2n1Cc1ccccc1C2` has an IC50 [1] of 6100 nM, an IC50 [2] of 27900 nM and an IC50 [3] of 2480 nM. For the same compound, the IC50 [4] was 6070 nM, the IC50 [5] was 660 nM and the IC50 [6] was 290 nM. The IC50 [7] was 90 nM, the IC50 [8] was 100 nM and the IC50 [9] was 80 nM. For the same compound, the Activity [10] was “Active”, the Activity [11] was “Active” and the “Ratio IC50” value [12] was 1.22. It also gave a cell population % at 5 µM [13] of 24.7%, a cell population % at 5 µM [14] of 0.5% and a cell population % at 2.5 µM [15] of 18.3%. For the same compound, the cell population % at 1.25 µM [16] was 32.7%, the cell population % at 2.5 µM [17] was 7.7% and the cell population % at 5 µM [18] was 48.4%. The cell population % at 1.25 µM [19] was 5.6%, the cell population % at 5 µM [20] was 26.5% and the cell population % at 2.5 µM [21] was 47.3%. For the same compound, the cell population % at 1.25 µM [22] was 40.1%, the cell population % at 2.5 µM [23] was 26.6% and the cell population % at 1.25 µM [24] was 21.6%. The Activity [25] was “Active”.
